Test system: Fibroblast
Assay: Multiplex assay against human fibroblast
Assay type: toxicity, cell-based
Summary of the method: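 Values for tubulin, mitochondrial-mass and membrane-permeability phenotypes are per cents of cells with healthy nuclei. These cells were identified by CellPathfinder machine-learning gating of live cells that had been stained at seeding with Hoechst33342, BioTracker Green Microtubule Cytoskeleton Dye, MitoTracker Red and Annexin V Alexa Fluor 680 and imaged on a CQ1 microscope at 37°C and 5% CO2 after compound addition. The gating first set Hoechst high-intensity objects apart from normal cells, then split normal cells into healthy, pyknosed or fragmented nuclei, and pyknosed cells into mitotic or apoptotic.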

[1] = 12 h, 1 µM, compound concentration 1 uM, replicate 1
[2] = 12 h, 1 µM, compound concentration 1 uM, replicate 2
[3] = 12 h, 10 µM, compound concentration 10 uM, replicate 1
[4] = 12 h, 10 µM, compound concentration 10 uM, replicate 2
[5] = 24 h, 1 µM, compound concentration 1 uM, replicate 1
[6] = 24 h, 1 µM, compound concentration 1 uM, replicate 2
[7] = 24 h, 10 µM, compound concentration 10 uM, replicate 1
[8] = 24 h, 10 µM, compound concentration 10 uM, replicate 2
[9] = 48 h, 1 µM, compound concentration 1 uM, replicate 1
[10] = 48 h, 1 µM, compound concentration 1 uM, replicate 2
[11] = 48 h, 10 µM, compound concentration 10 uM, replicate 1
[12] = 48 h, 10 µM, compound concentration 10 uM, replicate 2

Structure (SMILES): c1cc(OCCCN2CCCCC2)ccc1CN1CCCCC1 [JNJ-5207852]
- Population Apoptotic (%) [1]: 37%
- Population Fragmented Nuclei (%) [1]: 15%
- Population Healthy Nuclei (%) [1]: 64%
- Population Hoechst High Intensity Objects (%) [1]: 1%
- Population Membrane Permeable-Phenotype (%) [1]: 0%
- Population Mitochondria Different-Phenotype (%) [1]: 2%
- Population Mitotic Cells (%) [1]: 62%
- Population Normal (%) [1]: 98%
- Population Pyknosed Nuclei (%) [1]: 20%
- Population Tubulin-Different-Phenotype (%) [1]: 26%
- Total Cell Count [1]: 181
- Population Apoptotic (%) [2]: 26%
- Population Fragmented Nuclei (%) [2]: 24%
- Population Healthy Nuclei (%) [2]: 51%
- Population Hoechst High Intensity Objects (%) [2]: 7%
- Population Membrane Permeable-Phenotype (%) [2]: 8%
- Population Mitochondria Different-Phenotype (%) [2]: 5%
- Population Mitotic Cells (%) [2]: 73%
- Population Normal (%) [2]: 92%
- Population Pyknosed Nuclei (%) [2]: 23%
- Population Tubulin-Different-Phenotype (%) [2]: 49%
- Total Cell Count [2]: 153
- Population Apoptotic (%) [3]: 50%
- Population Fragmented Nuclei (%) [3]: 22%
- Population Healthy Nuclei (%) [3]: 68%
- Population Hoechst High Intensity Objects (%) [3]: 1%
- Population Membrane Permeable-Phenotype (%) [3]: 0%
- Population Mitochondria Different-Phenotype (%) [3]: 6%
- Population Mitotic Cells (%) [3]: 50%
- Population Normal (%) [3]: 98%
- Population Pyknosed Nuclei (%) [3]: 9%
- Population Tubulin-Different-Phenotype (%) [3]: 35%
- Total Cell Count [3]: 193
- Population Apoptotic (%) [4]: 43%
- Population Fragmented Nuclei (%) [4]: 36%
- Population Healthy Nuclei (%) [4]: 42%
- Population Membrane Permeable-Phenotype (%) [4]: 12%
- Population Mitochondria Different-Phenotype (%) [4]: 10%
- Population Mitotic Cells (%) [4]: 56%
- Population Pyknosed Nuclei (%) [4]: 20%
- Population Tubulin-Different-Phenotype (%) [4]: 60%
- Total Cell Count [4]: 114
- Population Apoptotic (%) [5]: 38%
- Population Fragmented Nuclei (%) [5]: 18%
- Population Healthy Nuclei (%) [5]: 66%
- Population Hoechst High Intensity Objects (%) [5]: 2%
- Population Membrane Permeable-Phenotype (%) [5]: 0%
- Population Mitochondria Different-Phenotype (%) [5]: 2%
- Population Mitotic Cells (%) [5]: 61%
- Population Normal (%) [5]: 97%
- Population Pyknosed Nuclei (%) [5]: 15%
- Population Tubulin-Different-Phenotype (%) [5]: 23%
- Total Cell Count [5]: 176
- Population Apoptotic (%) [6]: 33%
- Population Fragmented Nuclei (%) [6]: 28%
- Population Healthy Nuclei (%) [6]: 51%
- Population Hoechst High Intensity Objects (%) [6]: 5%
- Population Membrane Permeable-Phenotype (%) [6]: 5%
- Population Mitochondria Different-Phenotype (%) [6]: 6%
- Population Mitotic Cells (%) [6]: 66%
- Population Normal (%) [6]: 95%
- Population Pyknosed Nuclei (%) [6]: 19%
- Population Tubulin-Different-Phenotype (%) [6]: 55%
- Total Cell Count [6]: 160
- Population Apoptotic (%) [7]: 60%
- Population Fragmented Nuclei (%) [7]: 24%
- Population Healthy Nuclei (%) [7]: 65%
- Population Hoechst High Intensity Objects (%) [7]: 1%
- Population Membrane Permeable-Phenotype (%) [7]: 0%
- Population Mitochondria Different-Phenotype (%) [7]: 6%
- Population Mitotic Cells (%) [7]: 40%
- Population Normal (%) [7]: 99%
- Population Pyknosed Nuclei (%) [7]: 10%
- Population Tubulin-Different-Phenotype (%) [7]: 34%
- Total Cell Count [7]: 201
- Population Apoptotic (%) [8]: 41%
- Population Fragmented Nuclei (%) [8]: 45%
- Population Healthy Nuclei (%) [8]: 38%
- Population Hoechst High Intensity Objects (%) [8]: 5%
- Population Membrane Permeable-Phenotype (%) [8]: 4%
- Population Mitochondria Different-Phenotype (%) [8]: 13%
- Population Mitotic Cells (%) [8]: 58%
- Population Normal (%) [8]: 94%
- Population Pyknosed Nuclei (%) [8]: 15%
- Population Tubulin-Different-Phenotype (%) [8]: 67%
- Total Cell Count [8]: 118
- Population Apoptotic (%) [9]: 70%
- Population Fragmented Nuclei (%) [9]: 18%
- Population Healthy Nuclei (%) [9]: 63%
- Population Hoechst High Intensity Objects (%) [9]: 2%
- Population Membrane Permeable-Phenotype (%) [9]: 0%
- Population Mitochondria Different-Phenotype (%) [9]: 2%
- Population Mitotic Cells (%) [9]: 29%
- Population Normal (%) [9]: 97%
- Population Pyknosed Nuclei (%) [9]: 17%
- Population Tubulin-Different-Phenotype (%) [9]: 23%
- Total Cell Count [9]: 184
- Population Apoptotic (%) [10]: 44%
- Population Fragmented Nuclei (%) [10]: 32%
- Population Healthy Nuclei (%) [10]: 48%
- Population Hoechst High Intensity Objects (%) [10]: 4%
- Population Membrane Permeable-Phenotype (%) [10]: 5%
- Population Mitotic Cells (%) [10]: 55%
- Population Normal (%) [10]: 95%
- Population Pyknosed Nuclei (%) [10]: 18%
- Population Tubulin-Different-Phenotype (%) [10]: 50%
- Total Cell Count [10]: 160
- Population Apoptotic (%) [11]: 55%
- Population Fragmented Nuclei (%) [11]: 19%
- Population Healthy Nuclei (%) [11]: 70%
- Population Hoechst High Intensity Objects (%) [11]: 2%
- Population Membrane Permeable-Phenotype (%) [11]: 0%
- Population Mitochondria Different-Phenotype (%) [11]: 2%
- Population Mitotic Cells (%) [11]: 44%
- Population Normal (%) [11]: 97%
- Population Pyknosed Nuclei (%) [11]: 9%
- Population Tubulin-Different-Phenotype (%) [11]: 34%
- Total Cell Count [11]: 189
- Population Apoptotic (%) [12]: 30%
- Population Fragmented Nuclei (%) [12]: 48%
- Population Healthy Nuclei (%) [12]: 41%
- Population Hoechst High Intensity Objects (%) [12]: 3%
- Population Membrane Permeable-Phenotype (%) [12]: 5%
- Population Mitochondria Different-Phenotype (%) [12]: 11%
- Population Mitotic Cells (%) [12]: 69%
- Population Normal (%) [12]: 96%
- Population Pyknosed Nuclei (%) [12]: 10%
- Population Tubulin-Different-Phenotype (%) [12]: 66%
- Total Cell Count [12]: 132
